As usually defined, the IC50 is the concentration that gives 50% inhibition. A high value points to weaker potency.

Structures are written as SMILES. Where only a bound is given, the exact number is not on record here.

Sequence of Leucine-rich repeat serine/threonine-protein kinase 2 (Homo sapiens, UniProt Q5S007) (Q5S007 whole entry, the tested form may be a part): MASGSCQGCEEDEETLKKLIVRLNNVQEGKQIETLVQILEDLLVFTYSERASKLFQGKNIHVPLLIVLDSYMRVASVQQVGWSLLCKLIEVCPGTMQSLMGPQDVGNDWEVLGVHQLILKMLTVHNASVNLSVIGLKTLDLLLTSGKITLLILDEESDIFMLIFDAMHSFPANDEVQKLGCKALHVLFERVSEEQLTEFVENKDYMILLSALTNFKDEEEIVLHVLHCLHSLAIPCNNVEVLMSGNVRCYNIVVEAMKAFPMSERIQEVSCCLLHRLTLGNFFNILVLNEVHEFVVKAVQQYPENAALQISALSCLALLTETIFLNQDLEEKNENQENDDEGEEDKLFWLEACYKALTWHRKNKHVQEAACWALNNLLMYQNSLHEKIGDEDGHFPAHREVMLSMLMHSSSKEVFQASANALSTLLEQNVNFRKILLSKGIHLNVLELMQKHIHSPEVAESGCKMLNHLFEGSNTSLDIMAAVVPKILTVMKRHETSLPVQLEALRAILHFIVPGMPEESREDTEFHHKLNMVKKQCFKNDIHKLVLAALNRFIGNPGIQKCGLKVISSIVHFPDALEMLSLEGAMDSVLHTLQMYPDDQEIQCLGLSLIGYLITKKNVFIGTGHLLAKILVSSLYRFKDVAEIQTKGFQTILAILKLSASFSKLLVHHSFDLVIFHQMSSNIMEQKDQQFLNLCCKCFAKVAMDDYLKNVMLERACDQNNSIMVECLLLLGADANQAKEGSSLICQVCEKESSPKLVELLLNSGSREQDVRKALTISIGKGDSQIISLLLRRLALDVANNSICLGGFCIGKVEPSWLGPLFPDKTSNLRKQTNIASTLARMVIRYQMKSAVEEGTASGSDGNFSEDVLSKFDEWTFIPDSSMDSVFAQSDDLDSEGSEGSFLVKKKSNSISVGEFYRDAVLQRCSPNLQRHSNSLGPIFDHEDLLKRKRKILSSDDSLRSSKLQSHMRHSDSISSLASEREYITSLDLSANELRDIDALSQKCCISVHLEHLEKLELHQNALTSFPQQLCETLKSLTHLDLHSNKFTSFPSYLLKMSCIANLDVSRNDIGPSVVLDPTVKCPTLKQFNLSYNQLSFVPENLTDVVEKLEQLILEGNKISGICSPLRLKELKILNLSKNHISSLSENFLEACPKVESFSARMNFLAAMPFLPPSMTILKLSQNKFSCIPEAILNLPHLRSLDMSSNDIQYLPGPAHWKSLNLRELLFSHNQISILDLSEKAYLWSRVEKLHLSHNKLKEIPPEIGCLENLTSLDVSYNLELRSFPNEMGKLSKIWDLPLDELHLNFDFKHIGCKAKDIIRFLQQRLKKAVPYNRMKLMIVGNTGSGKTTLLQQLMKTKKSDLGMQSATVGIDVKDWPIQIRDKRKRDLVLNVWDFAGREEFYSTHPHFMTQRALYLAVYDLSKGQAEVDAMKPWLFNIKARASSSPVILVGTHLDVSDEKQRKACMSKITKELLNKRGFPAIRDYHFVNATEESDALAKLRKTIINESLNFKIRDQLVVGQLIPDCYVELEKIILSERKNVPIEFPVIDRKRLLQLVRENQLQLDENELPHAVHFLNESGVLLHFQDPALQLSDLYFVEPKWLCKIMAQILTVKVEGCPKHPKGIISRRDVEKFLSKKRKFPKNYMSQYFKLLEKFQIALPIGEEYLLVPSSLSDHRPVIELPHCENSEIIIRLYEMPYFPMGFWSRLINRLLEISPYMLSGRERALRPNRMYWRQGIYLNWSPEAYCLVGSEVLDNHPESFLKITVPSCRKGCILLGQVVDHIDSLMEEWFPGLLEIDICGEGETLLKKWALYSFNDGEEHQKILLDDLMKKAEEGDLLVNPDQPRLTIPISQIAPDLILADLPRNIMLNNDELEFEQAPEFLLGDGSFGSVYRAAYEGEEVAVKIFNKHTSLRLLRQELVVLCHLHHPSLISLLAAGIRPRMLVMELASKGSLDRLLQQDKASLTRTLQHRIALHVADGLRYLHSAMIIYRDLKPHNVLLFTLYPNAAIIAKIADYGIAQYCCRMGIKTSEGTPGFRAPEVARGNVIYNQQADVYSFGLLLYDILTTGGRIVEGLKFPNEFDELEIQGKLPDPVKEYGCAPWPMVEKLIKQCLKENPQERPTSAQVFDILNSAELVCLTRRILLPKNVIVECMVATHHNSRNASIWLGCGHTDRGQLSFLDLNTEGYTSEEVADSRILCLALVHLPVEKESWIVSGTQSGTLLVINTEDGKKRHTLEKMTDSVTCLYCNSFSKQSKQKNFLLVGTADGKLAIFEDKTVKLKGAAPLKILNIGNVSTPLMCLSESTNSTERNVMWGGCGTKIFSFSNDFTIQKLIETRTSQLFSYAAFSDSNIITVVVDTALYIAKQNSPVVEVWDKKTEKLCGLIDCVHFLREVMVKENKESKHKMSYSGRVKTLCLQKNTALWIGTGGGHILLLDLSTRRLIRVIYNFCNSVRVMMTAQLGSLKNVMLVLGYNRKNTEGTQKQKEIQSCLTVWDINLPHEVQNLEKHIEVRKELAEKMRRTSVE

In one assay the target is Leucine-rich repeat serine/threonine-protein kinase 2 (Homo sapiens, UniProt Q5S007, G2019S). Description: Inhibition of N-terminal GST-fused human LRRK2 G2019S mutant using fluorescein-labeled LRRKtide as substrate preincubated for 15 mins followed by substrate addition and measured after 1 hr by TR-FRET assay. In outline: (§1)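 Purified truncated LRRK2, WT or G2019S, at 2 nM nominal was preincubated with inhibitor for 15 min. LRRKtide (0.4 μM) and ATP (25 μM) were then added for 1 h. The reaction was stopped with 10 mM EDTA plus 2 nM Tb-anti-pLRRKtide antibody, and TR-FRET was read. IC50 is the geometric mean of at least two independent experiments.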
Sequence of Leucine-rich repeat serine/threonine-protein kinase 2 (Homo sapiens, UniProt Q5S007, G2019S) (Q5S007 whole entry G2019S, the tested form may be a part): as the sequence (Q5S007 whole entry, the tested form may be a part) above, with G2019S counted along it
Molecule `CC1=C(C(=O)Nc2ccc3[nH]ncc3c2)[C@H](C)n2nnnc2N1C` showed an IC50 of 94 nM.

In turn, `CC1=C(C(=O)Nc2ccc3c(c2)CC(=O)N3)Cn2nnnc2N1C` registered an IC50 of 6370 nM.

In turn, `CC1=C(C(=O)Nc2ccc3c(c2)CNC3=O)[C@@H](C)n2nnnc2N1C` registered an IC50 of 32 nM.

Regarding `CC1=C(C(=O)Nc2ccc3c(c2)C(=O)NC3=O)[C@@H](C)n2nnnc2N1C`, the midpoint of inhibition, the IC50, lay at 55 nM.

`CC1=C(C(=O)Nc2ccc3[nH]cc(C)c3c2)Cn2nnnc2N1C` showed an IC50 greater than 10000 nM.

In turn, `CCC1=C(C(=O)Nc2ccc3[nH]ncc3c2)Cn2nnnc2N1C` yielded an IC50 of 244 nM.

The molecule `CC1=C(C(=S)Nc2ccc3[nH]ncc3c2)Cn2nnnc2N1C` showed an IC50 of 15.3 nM.

`CCN1C(C)=C(C(=O)Nc2ccc3[nH]ncc3c2)Cn2nnnc21` showed an IC50 of 58 nM.

Consider `CC1=C(C(=O)Nc2ccc3[nH]nc(C)c3c2)Cn2nnnc2N1C`, for which inhibition was half-maximal at 10 nM (IC50).

`CC1=C(C(=O)Nc2ccc3[nH]c(=O)[nH]c3c2)Cn2nnnc2N1C` registered an IC50 of 240 nM.

In turn, `CC(=O)N1C(C)=C(C(=O)Nc2ccc3[nH]ncc3c2)Cn2nnnc21` returned an IC50 of 513 nM.

Regarding `CC1=C(C(=O)Nc2ccc3c(c2)[nH]c(=O)n3C)[C@@H](C)n2nnnc2N1C`, the IC50 was greater than 10000 nM.

In turn, `CC1=C(C(=O)N(C)c2ccc3[nH]ncc3c2)Cn2nnnc2N1C` showed an IC50 greater than 10000 nM.

As for `CC1=C(C(=O)Nc2ccc3[nH]nc(-c4ccncc4)c3c2)Cn2nnnc2N1C`, the IC50 turned out to be 0.44 nM.

`CC1=C(C(=O)Nc2ccc3[nH]nc(C(N)=O)c3c2)Cn2nnnc2N1C`: the IC50 came to 6 nM.

`CC1=C(C(=O)Nc2ccc3[nH]ncc3c2)Cn2nnnc2N1C`: the IC50 worked out at 32 nM.

`CC1=C(C(=O)Nc2ccc3[nH]nc(-c4cc(N5CCOCC5)ncn4)c3c2)Cn2nnnc2N1C` came in with an IC50 of 0.4 nM.

In turn, `CC1=C(C(=O)Nc2ccn3cnc(C)c3c2)Cn2nnnc2N1C` registered an IC50 of 1350 nM.

`CC1=C(C(=O)Nc2ccc3[nH]nc(-c4ccc(S(N)(=O)=O)cc4)c3c2)Cn2nnnc2N1C` had an IC50 of less than 0.2 nM.

A further assay has as its target Leucine-rich repeat serine/threonine-protein kinase 2 (Homo sapiens, UniProt Q5S007). As to the kind of experiment: Inhibition of N-terminal GST-fused human wild type LRRK2 using fluorescein-labeled LRRKtide as substrate preincubated for 15 mins followed by substrate addition and measured after 1 hr by TR-FRET assay. The method, boiled down: as §1
(TR-FRET usually uses a lanthanide donor and a delayed reading to cut background.)
As for `CC1=C(C(=O)Nc2ccc3[nH]ncc3c2)[C@H](C)n2nnnc2N1C`, the IC50 is 302 nM.

`CC1=C(C(=O)Nc2ccc3c(c2)CC(=O)N3)Cn2nnnc2N1C` showed an IC50 greater than 10000 nM.

Consider `CC1=C(C(=O)Nc2ccc3c(c2)CNC3=O)[C@@H](C)n2nnnc2N1C`, for which the IC50 was found to be 1700 nM.

Molecule `CC1=C(C(=O)Nc2ccc3c(c2)C(=O)NC3=O)[C@@H](C)n2nnnc2N1C` showed an IC50 of 2840 nM.

`CC1=C(C(=O)Nc2ccc3[nH]cc(C)c3c2)Cn2nnnc2N1C` returned an IC50 greater than 10000 nM.

Turning to `CCC1=C(C(=O)Nc2ccc3[nH]ncc3c2)Cn2nnnc2N1C`, the IC50 was found to be 534 nM.

With `CCN1C(C)=C(C(=O)Nc2ccc3[nH]ncc3c2)Cn2nnnc21`, the IC50 turned out to be 865 nM.

`CC1=C(C(=O)Nc2ccc3[nH]nc(C)c3c2)Cn2nnnc2N1C` had an IC50 of 121 nM.

`CC1=C(C(=O)Nc2ccc3[nH]c(=O)[nH]c3c2)Cn2nnnc2N1C`: the IC50 is greater than 8600 nM.

`CC(=O)N1C(C)=C(C(=O)Nc2ccc3[nH]ncc3c2)Cn2nnnc21` registered an IC50 of 2540 nM.

The molecule `CC1=C(C(=O)Nc2ccc3c(c2)[nH]c(=O)n3C)[C@@H](C)n2nnnc2N1C` had a half-inhibitory concentration (IC50) greater than 10000 nM.

In the case of `CC1=C(C(=O)Nc2ccc3[nH]nc(-c4ccncc4)c3c2)Cn2nnnc2N1C`, the IC50 worked out at 9 nM.

With `CC1=C(C(=O)Nc2ccc3[nH]nc(C(N)=O)c3c2)Cn2nnnc2N1C`, half-maximal inhibition (IC50) required 125 nM.

Regarding `CC1=C(C(=O)Nc2ccc3[nH]ncc3c2)Cn2nnnc2N1C`, inhibition was half-maximal at 509 nM (IC50).

Regarding `CC1=C(C(=O)Nc2ccc3[nH]nc(-c4cc(N5CCOCC5)ncn4)c3c2)Cn2nnnc2N1C`, the IC50 stood at 0.88 nM.

Molecule `CC1=C(C(=O)Nc2ccn3cnc(C)c3c2)Cn2nnnc2N1C` gave an IC50 greater than 10000 nM.

The molecule `CC1=C(C(=O)Nc2ccc3[nH]nc(-c4ccc(S(N)(=O)=O)cc4)c3c2)Cn2nnnc2N1C` came in with an IC50 of 0.7 nM.

The next assay is filed under the species Homo sapiens. As to the kind of experiment: Selectivity ratio of IC50 for inhibition of N-terminal GST-fused human wild type LRRK2 to IC50 for inhibition of N-terminal GST-fused human […] mutant. In outline: as §1
Turning to `CC1=C(C(=O)Nc2ccc3[nH]ncc3c2)[C@H](C)n2nnnc2N1C`, the Ratio IC50 amounted to 3.2.

As to `CC1=C(C(=O)Nc2ccc3c(c2)CC(=O)N3)Cn2nnnc2N1C`, the Ratio IC50 is greater than 1.6.

Turning to `CC1=C(C(=O)Nc2ccc3c(c2)CNC3=O)[C@@H](C)n2nnnc2N1C`, the Ratio IC50 was found to be 53.

With `CC1=C(C(=O)Nc2ccc3c(c2)C(=O)NC3=O)[C@@H](C)n2nnnc2N1C`, the Ratio IC50 came out at 52.

Regarding `CCC1=C(C(=O)Nc2ccc3[nH]ncc3c2)Cn2nnnc2N1C`, the Ratio IC50 turned out to be 2.2.

As to `CC1=C(C(=S)Nc2ccc3[nH]ncc3c2)Cn2nnnc2N1C`, the Ratio IC50 was 15.

As to `CCN1C(C)=C(C(=O)Nc2ccc3[nH]ncc3c2)Cn2nnnc21`, the Ratio IC50 came out at 15.

Take `CC1=C(C(=O)Nc2ccc3[nH]nc(C)c3c2)Cn2nnnc2N1C`: the Ratio IC50 stood at 12.

On to `CC1=C(C(=O)Nc2ccc3[nH]c(=O)[nH]c3c2)Cn2nnnc2N1C`, for which the Ratio IC50 is greater than 36.

`CC(=O)N1C(C)=C(C(=O)Nc2ccc3[nH]ncc3c2)Cn2nnnc21`: the Ratio IC50 is 5.

Take `CC1=C(C(=O)Nc2ccc3[nH]nc(-c4ccncc4)c3c2)Cn2nnnc2N1C`: the Ratio IC50 amounted to 20.

On to `CC1=C(C(=O)Nc2ccc3[nH]nc(C(N)=O)c3c2)Cn2nnnc2N1C`, for which the Ratio IC50 stood at 21.

As to `CC1=C(C(=O)Nc2ccc3[nH]ncc3c2)Cn2nnnc2N1C`, the Ratio IC50 turned out to be 16.

For `CC1=C(C(=O)Nc2ccc3[nH]nc(-c4cc(N5CCOCC5)ncn4)c3c2)Cn2nnnc2N1C`, the Ratio IC50 is 2.2.

Regarding `CC1=C(C(=O)Nc2ccn3cnc(C)c3c2)Cn2nnnc2N1C`, the Ratio IC50 is greater than 7.4.

For `CC1=C(C(=O)Nc2ccc3[nH]nc(-c4ccc(S(N)(=O)=O)cc4)c3c2)Cn2nnnc2N1C`, the Ratio IC50 was greater than 3.5.
